≈ marks a conversion by molar mass, not a printed value. Calls of active or inactive are those of the source. The calls are words filed in the database; no cut-off is given here.
Tests used:
[1] = biological target: Dual specificity mitogen-activated protein kinase kinase; MEK1/2 (Homo sapiens, UniProt P36507+Q02750); experiment: Inhibition of human MEK using fluorescein-labelled Erk-tide as substrate after 20 mins by IMAP assay
Outline: (§1)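 Values are means of two experiments, IC50 in nM.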

[2] = Inhibition of Erk phosphorylation in human HT-29 cells; format: cell-based; outline: as §1
[3] = system: HT-29; experiment: Antiproliferative activity against human HT-29 cells; format: functional, cell-based; outline: as §1
[4] = Aqueous solubility of the compound at pH 7.4; format: physicochemical
[5] = Intrinsic clearance in rat hepatocytes assessed per 10^6 cells; format: ADME, cell-based, Hepatocyte; settings: read-out: CLH
[6] = Cmax in mouse at 10 mg/kg, po; format: ADME, organism-based; set-up: dose 10 mg/kg, route oral; settings: in vivo
Outline: (§2)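 Female nude mice, single oral dose 10 mg/kg; plasma drug levels measured over time; Cmax and AUClast derived.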

[7] = AUC (0 to last) in mouse at 10 mg/kg, po; format: ADME, organism-based; set-up: time 0 - last, dose 10 mg/kg, route oral; settings: plasma; outline: as §2
[8] = system: Mus musculus; experiment: Inhibition of Erk phosphorylation in PMA-stimulated whole blood in nude mouse bearing human HT-29 cells at 50 mg/kg, po after 1 hr; format: functional, organism-based; set-up: dose 50 mg/kg
Outline: (§3)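 Nude mice bearing HT-29 tumours, dosed p.o. with vehicle (0 h) or 50 mg/kg compound; pERK measured in PMA-stimulated whole blood at 1, 6 and 18 h post dose. Plasma drug by LC–MS/MS; significance versus vehicle by one-way ANOVA with Bonferroni post test.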

[9] = system: Mus musculus; experiment: Inhibition of Erk phosphorylation in PMA-stimulated whole blood in nude mouse bearing human HT-29 cells at 50 mg/kg, po after 6 hrs; format: functional, organism-based; set-up: dose 50 mg/kg; outline: as §3
[10] = system: Mus musculus; experiment: Inhibition of Erk phosphorylation in PMA-stimulated whole blood in nude mouse bearing human HT-29 cells at 50 mg/kg, po after 18 hrs relative to control; format: functional; settings: HT-29, Blood; outline: as §3
[11] = system: Mus musculus; experiment: Inhibition of Erk phosphorylation in human HT-29 cells xenografted in nude mouse at 50 mg/kg, po after 18 hrs

IC50 [1] | IC50 [2] | IC50 [3] | SMILES | further results
6 nM | 51 nM | 1580 nM | CC1(C)CNC(=O)c2sc(Nc3ccc(I)cc3F)c(C(=O)NOC[C@H](O)CO)c2C1 | 
200 nM | 717 nM | 12100 nM | CC1(C)CNC(=O)c2sc(Nc3ccc(I)cc3Cl)c(C(=O)NCC[C@@H](O)CO)c2C1 | 
14 nM | 978 nM |  | CC1(C)CNC(=O)c2sc(Nc3ccc(I)cc3F)c(C(=O)O)c2C1 | 
18 nM | 13 nM | 113 nM | CC(C)(N)CNC(=O)c1c(Nc2ccc(I)cc2Cl)sc2c1CC(C)(C)CNC2=O | 
9 nM | 76 nM | 896 nM | CC1(C)CNC(=O)c2sc(Nc3ccc(I)cc3Cl)c(C(=O)NOC[C@H](O)CO)c2C1 | 
28 nM | 43 nM | 710 nM | CC1(C)CNC(=O)c2sc(Nc3ccc(I)cc3Cl)c(C(=O)NC[C@@H](O)CO)c2C1 | 
226 nM | 224 nM | 1630 nM | CNC(=O)c1c(Nc2ccc(I)cc2Cl)sc2c1CC(C)(C)CNC2=O | 
2617 nM |  |  | CCOC(=O)c1c(Nc2ccc(I)cc2Cl)sc2c1CC(C)(C)CNC2=O | 
13 nM | 92 nM | 596 nM | CC1(C)CNC(=O)c2sc(Nc3ccc(I)cc3Cl)c(C(N)=O)c2C1 | solubility ([4]; buffer): Insoluble
309 nM | 140 nM | 6210 nM | CC1(C)CNC(=O)c2sc(Nc3ccc(I)cc3F)c(C(=O)NCCCO)c2C1 | 
7 nM | 18 nM | 340 nM | CC1(C)CNC(=O)c2sc(Nc3ccc(I)cc3F)c(C(=O)NOCCO)c2C1 | 

Further lines, the compound ahead of its results:

SMILES | IC50 [1] | IC50 [2] | IC50 [3] | further results
CCOC(=O)c1c(Nc2ccc(I)cc2F)sc2c1CC(C)(C)CNC2=O | 305 nM |  |  | 
CC1(C)CNC(=O)c2sc(Nc3ccc(I)cc3F)c(C(=O)N[C@@H]3CCNC3)c2C1 | 8 nM | 9 nM | 54 nM | 
CC(C)(N)CNC(=O)c1c(Nc2ccc(I)cc2F)sc2c1CC(C)(C)CNC2=O | 14 nM | 6 nM | 79 nM | solubility ([4]; aqueous, read-out: solubility): 210 µM (≈ 114 µg/mL); hepatocyte CLint [5]: 2.6 µL/min/1e6 cells; Cmax [6]: 323 ng/mL; AUC(0-t) [7]: 1240 ng·h/mL; inhibition [8]: Active; inhibition [9]: Active; inhibition in vivo at 50 mg/kg [10]: 35%; inhibition [11]: inactive
CC1(C)CNC(=O)c2sc(Nc3ccc(I)cc3Cl)c(C(=O)N3CCNCC3)c2C1 | 456 nM | 45 nM | 1040 nM | 
CC1(C)CNC(=O)c2sc(Nc3ccc(I)cc3F)c(C(=O)N[C@@H]3CCCNC3)c2C1 | 22 nM | 5 nM | 91 nM | 
CC1(C)CNC(=O)c2sc(Nc3ccc(I)cc3F)c(C(N)=O)c2C1 | 9 nM |  | 158 nM | 
CC1(C)CNC(=O)c2sc(Nc3ccc(I)cc3F)c(C(=O)NC[C@H]3CCCN3)c2C1 | 42 nM | 22 nM | 120 nM | 
CC1(C)CNC(=O)c2sc(Nc3ccc(I)cc3F)nc2C1 | 946 nM | 1540 nM | 8870 nM | 

From ChEMBL document CHEMBL1933045, “Fused thiophene derivatives as MEK inhibitors” (Bioorg Med Chem Lett, 2012)
